Assay results of several laboratories.
Each line is one published result; the experiments were not run side by side.
Organism: Klebsiella pneumoniae
Observed: microbial growth

SMILES	technique	strain	time	setting	MIC
CO[C@H]1/C=C/O[C@@]2(C)Oc3c(C)c(O)c4c(O)c(c(/C=N/N5CCN(C)CC5)c(O)c4c3C2=O)NC(=O)/C(C)=C\C=C\[C@H](C)[C@H](O)[C@@H](C)[C@@H](O)[C@@H](C)[C@H](OC(C)=O)[C@@H]1C	broth dilution	ATCC700603	–	–	10 µM
CCCCCCC#Cc1cncc(-c2nnc(SCc3ccc(Cl)cc3)n2C)c1	–	–	–	–	≥ 20 µg/mL
CN(C)[C@@H]1C(O)=C(C(N)=O)C(=O)[C@@]2(O)C(O)=C3C(=O)c4c(cc5ccc(CN(C)S(C)(=O)=O)cc5c4O)C[C@H]3C[C@@H]12	broth dilution	ATCC13883	–	–	32 µg/mL
CC[C@H]1OC(=O)[C@H](C)[C@@H](O[C@H]2C[C@@](C)(OC)[C@@H](O)[C@H](C)O2)[C@H](C)[C@@H](O[C@@H]2O[C@H](C)C[C@H](N(C)C)[C@H]2O)[C@](C)(O)C[C@@H](C)C(=O)[C@H](C)[C@@H](O)[C@]1(C)O	broth dilution	ATCC700603	–	–	160 µM
CN(C)[C@@H]1C(O)=C(C(N)=O)C(=O)[C@@]2(O)C(O)=C3C(=O)c4c(cc5ccc(CN6CC(C#N)C6)cc5c4O)C[C@H]3C[C@@H]12	broth dilution	ATCC13883	–	–	16 µg/mL
CC1=NN(CNc2ccc(Cl)cc2)C(=O)C1=NNn1c(-c2ccccc2)nc2ccccc2c1=O	broth dilution	–	24 h	–	51.5 µM
O=C(Nc1ccc(F)c(Cl)c1)c1cc(Cl)ccc1O	broth dilution	BAA1705	–	–	> 64 µg/mL
CC(C)Oc1c(NC(=O)c2ccc(NC(=O)c3ccc(NC(=O)[C@H](CC(N)=O)NC(=O)c4ccc(NC(=O)c5ccc(C#N)cn5)cc4)cc3)c(OC(C)C)c2O)ccc(C(=O)O)c1O	–	DSM30104	–	–	4 µg/mL
CCCCCCC#Cc1cncc(-c2nnc(SCc3ccc([N+](=O)[O-])o3)n2C2CC2)c1	–	–	–	–	≥ 20 µg/mL
C=C[C@]1(C)C[C@@H](OC(=O)CS[C@@H]2C[C@H]3CC[C@@H](C2)N3C)[C@]2(C)[C@H](C)CC[C@]3(CCC(=O)[C@H]32)[C@@H](C)[C@@H]1O	broth dilution	ATCC700603	–	–	160 µM
NC1CCCCc2c1[nH]c1ccc(Br)cc21 (stereo not drawn)	broth dilution	ATCC10031	–	–	16 µg/mL
O=C1NN=C(N=Cc2ccc(O)cc2O)C1=NNn1c(-c2ccccc2)nc2ccccc2c1=O	broth dilution	–	24 h	–	53.5 µM
Cc1c(CN(C)C(=O)/C=C/c2cnc3c(c2)CC(CCN)C(=O)N3)oc2ccccc12.Cl (stereo not drawn)	broth dilution	BAA2473	–	–	16 µg/mL
O=C(Nc1ccc(S(=O)(=O)c2nccs2)cc1)c1cc(N=Nc2nccs2)ccc1O	broth dilution	–	–	–	100 µg/mL
CCCCCCC#Cc1cncc(-c2nnc(SCc3ccc([N+](=O)[O-])cc3)n2C)c1	–	–	–	–	≥ 20 µg/mL
NC[C@H]1O[C@H](O[C@H]2[C@H](O)[C@@H](O[C@H]3O[C@H](CO)[C@@H](O)[C@H](N)[C@H]3O)[C@H](N)C[C@@H]2N)[C@H](N)C[C@@H]1O	–	–	–	–	0.5 to 1 µg/mL
CC1(C)S[C@@H]2[C@H](NC(=O)COc3ccccc3)C(=O)N2[C@H]1C(=O)O	broth dilution	ATCC10031	18 h	–	4 µg/mL
CCc1c(Cl)c(O)c(Cl)c(O)c1C(=O)O[C@H]1[C@H](O)[C@H](OC)[C@H](OC/C2=C\C=C\C[C@H](O)/C(C)=C/[C@H](CC)[C@@H](O[C@@H]3OC(C)(C)[C@@H](OC(=O)C(C)C)[C@H](O)[C@@H]3O)/C(C)=C/C(C)=C/C[C@@H]([C@@H](C)O)OC2=O)O[C@@H]1C	broth dilution	ATCC700603	–	–	320 µM
O=C(Nc1ccc2c(c1)OC(F)(F)O2)Nc1ccc(Cl)c(C(F)(F)F)c1	–	DSM30104	–	–	> 100 µM
CC(C)(O/N=C(\C(=O)N[C@@H]1C(=O)N2C(C(=O)[O-])=C(C[n+]3ccccc3)CS[C@H]12)c1csc(N)n1)C(=O)O	broth dilution	ATCC700603	–	–	5 µM

SMILES	technique	strain	time	setting	MIC
CC1=NN(CNC(=O)c2ccccn2)C(=O)C1=NNn1c(-c2ccccc2)nc2ccccc2c1=O	broth dilution	–	24 h	–	52 µM
C/C(=C\C(=O)OCCCCCCCCC(=O)O)C[C@@H]1OC[C@H](C[C@@H]2O[C@H]2[C@@H](C)[C@H](C)O)[C@@H](O)[C@H]1O	broth dilution	ATCC700603	–	–	160 µM
CC1=NN(CNc2c(O)c(S(=O)(=O)O)cc3ccccc23)C(=O)C1=NNn1c(-c2ccccc2)nc2ccccc2c1=O	broth dilution	–	24 h	–	83.7 µM
CC(C)Oc1c(NC(=O)c2ccc(NC(=O)[C@H](CC(N)=O)NC(=O)c3ccc(NC(=O)c4ccc(C#N)cn4)cc3)cc2)ccc(C(=O)Nc2ccc(C(=O)O)cc2)c1O	–	DSM30104	–	–	> 64 µg/mL
CCCCCCC#Cc1cncc(-c2nnc(SCc3ccc(Cl)c(F)c3)n2C)c1	–	–	–	–	≥ 20 µg/mL
NC[C@@H]1O[C@H](O[C@H]2[C@@H](O)[C@H](O[C@@H]3[C@@H](O)[C@H](N)C[C@H](N)[C@H]3O[C@H]3O[C@H](CO)[C@@H](O)[C@H](O)[C@H]3N)O[C@@H]2CO)[C@H](N)[C@@H](O)[C@@H]1O	–	–	–	–	1 µg/mL
CC1=NN(CNc2ccc(C(=O)O)cc2)C(=O)C1=NNn1c(-c2ccccc2)nc2ccccc2c1=O	broth dilution	–	24 h	–	50.5 µM
CCC[C@@H]1C[C@@H](C(=O)N[C@@H]([C@H]2O[C@H](SC)[C@H](O)[C@@H](O)[C@H]2O)[C@H](C)Cl)N(C)C1	broth dilution	ATCC700603	–	–	640 µM
CC(C)(O/N=C(\C(=O)N[C@@H]1C(=O)N2C(C(=O)[O-])=C(C[n+]3ccccc3)CS[C@H]12)c1csc(N)n1)C(=O)O	–	–	18 h	clinical isolate	> 128 µg/mL
CO[C@H]1/C=C/O[C@@]2(C)Oc3c(C)c(O)c4c(O)c(c(/C=N/N5CCN(C)CC5)c(O)c4c3C2=O)NC(=O)/C(C)=C\C=C\[C@H](C)[C@H](O)[C@@H](C)[C@@H](O)[C@@H](C)[C@H](OC(C)=O)[C@@H]1C	–	ATCC13882	–	–	16 µg/mL
CO[C@@H](C(N)=O)[C@H](NC(=O)c1ccc(NC(=O)c2ccc(C#N)cc2)cc1)C(=O)Nc1ccc(C(=O)Nc2ccc(C(=O)Nc3ccc(C(=O)O)cc3)c(O)c2OC(C)C)cc1	–	DSM30104	–	–	8 µg/mL
Cc1c(CN(C)C(=O)/C=C/c2cnc3c(c2)CC(NC(=O)OC(C)(C)C)C(=O)N3)oc2ccccc12 (stereo not drawn)	broth dilution	–	–	–	> 32 µg/mL
CN[C@H](CC(C)C)C(=O)N[C@H]1C(=O)N[C@@H](CC(N)=O)C(=O)N[C@H]2C(=O)N[C@H]3C(=O)N[C@H](C(=O)N[C@H](C(=O)O)c4cc(O)cc(O)c4-c4cc3ccc4O)[C@H](O)c3ccc(c(Cl)c3)Oc3cc2cc(c3O[C@@H]2O[C@H](CO)[C@@H](O)[C@H](O)[C@H]2O[C@H]2C[C@](C)(N)[C@H](O)[C@H](C)O2)Oc2ccc(cc2Cl)[C@H]1O	broth dilution	ATCC43816	–	–	> 128 µM
NC1CCCCc2c1[nH]c1ccc(Cl)c(Cl)c21 (stereo not drawn)	broth dilution	ATCC10031	–	–	8 µg/mL
CC(=O)NCN1N=C(C)C(=NNn2c(-c3ccccc3)nc3ccccc3c2=O)C1=O	broth dilution	–	24 h	–	59.9 µM
CN(C)[C@@H]1C(O)=C(C(N)=O)C(=O)[C@@]2(O)C(O)=C3C(=O)c4c(cc5ccc(CN6CC(F)(F)C6)cc5c4O)C[C@H]3C[C@@H]12	broth dilution	ATCC13883	–	–	32 µg/mL
CNC(C)C1CCC(N)C(OC2C(N)CC(N)C(OC3OCC(C)(O)C(NC)C3O)C2O)O1 (stereo not drawn)	–	–	–	–	0.25 µg/mL
CN(C)Cc1ccc2c(N(C)C)c3c(c(O)c2c1)C(=O)C1=C(O)[C@]2(O)C(=O)C(C(N)=O)=C(O)[C@@H](N(C)C)[C@@H]2C[C@@H]1C3	broth dilution	ATCC13883	–	–	4 µg/mL
C[C@@H](O)[C@H]1C(=O)N2C(C(=O)O)=C(S[C@@H]3CN[C@H](C(=O)N(C)C)C3)[C@H](C)[C@H]12	broth dilution	ATCC700603	–	–	0.63 µM
